Laboratory results taken from ChEMBL document CHEMBL3870302, “Computer-aided identification, synthesis and evaluation of substituted thienopyrimidines as novel inhibitors of HCV replication” (Eur J Med Chem, 2016).

Experiments:
[1] = Selectivity index, ratio of CC50 for human HuH5.2 cells to EC50 for hepatitis C virus genotype 1b infected in human HuH5.2 cells; type: toxicity, cell-based; details: for selectivity ratio: HuH5.2 cells, read-out: Ratio CC50/EC50
How it was run: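 Ratio of CC50 (MTS metabolic read-out, 72 h) to EC50 (replicon luciferase read-out, 72 h), both measured in parallel on Huh 5-2 genotype 1b replicon cells.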

[2] = Inhibition of Hepatitis C virus genotype 1b (con1) full length C-terminal His-tagged NS3 helicase expressed in Escherichia coli Rosette(DE3) assessed as inhibition of 5'-Cy5/3'-IAbRQ-labeled DNA unwinding activity by molecular beacon assay; parameters: species or system Hepatitis C virus (isolate Con1)
How it was run: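 Molecular beacon unwinding assay: 25 mM MOPS pH 6.5, 1.25 mM MgCl2, 5% DMSO, 5 µg/ml BSA, 0.01% Tween20, 0.05 mM DTT, 5 nM fluorescent DNA substrate, 12.5 nM NS3h, 1 mM ATP.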

[3] = Cytotoxicity against human HuH5.2 cells assessed as reduction in metabolic activity after 72 hrs by MTS assay; type: toxicity, cell-based, Huh-5-2; details: for CC50 at 72 h: HuH5.2 cells
How it was run: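 Run in parallel with the replicon assay: Huh 5-2 replicon cells, 6 500 cells/well, compound series for 72 h at 37 °C, 5% CO2. Medium then replaced with 5% MTS in phenol red-free medium for 1.5 h. Absorbance at 498 nm expressed as % untreated cells; CC50 from dose-response curve as 50% reduction in metabolic activity, mean of ≥2 experiments.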

[4] = system: Hepatitis C virus; experiment: Antiviral activity against Hepatitis C virus genotype 1b infected in human HuH5.2 cells after 72 hrs by luciferase reporter gene assay; type: functional, cell-based, Hepacivirus hominis
How it was run: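 Huh 5-2 cells with genotype 1b I389luc-ubi-neo/NS3-3'/5.1 subgenomic replicon, seeded 6 500 cells/well in DMEM/10% FCS without Geneticin, overnight 37 °C. Compound (DMSO stock diluted in medium) in 1:5 four-step or 1:2 eight-step series, 72 h. Cells PBS-washed, lysed 5 min, luciferase luminescence read, converted to % untreated control; EC50 from dose-response curve, mean of ≥2 independent experiments.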

[5] = Inhibition of protease domain lacking Hepatitis C virus genotype 1b (con1) C-terminal His-tagged NS3 helicase ATP hydrolysis activity using ATP as substrate preincubated followed by substrate addition measured after 15 mins in presence of poly U RNA by malachite green-based assay; parameters: species or system Hepatitis C virus (isolate Con1)
[6] = Inhibition of Cy5-labeled dT15 DNA binding to Hepatitis C virus genotype 1b (con1) NS3 helicase DNA by fluorescence polarization assay; parameters: species or system Hepatitis C virus (isolate Con1)
How it was run: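 Displacement of NS3h from a DNA oligonucleotide, 15 nM NS3h in 25 mM MOPS pH 7.5, 1.25 mM MgCl2, 0.0025 mg/ml BSA, 0.005% Tween20, 0.025 mM DTT.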

[7] = Inhibition of protease domain lacking Hepatitis C virus genotype 1b (con1) C-terminal His-tagged NS3 helicase ATP hydrolysis activity using ATP as substrate preincubated followed by substrate addition measured after 15 mins in absence of poly U RNA by malachite green-based assay; parameters: species or system Hepatitis C virus (isolate Con1)
[8] = Hepatitis C virus, genotype 1b, Huh-5-2, 72 h

Row | Compound | selectivity ratio [1] | IC50 [2] [µM] | CC50 at 72 h [3] [µM] | EC50 [4, 8] [µM] | EC90 [4, 8] [µM] | IC50 [5] [µM] | IC50 [6] [µM] | IC50 [7] [µM] | Ratio CC50/EC50 [1] | CC50 ([3]; huh-5-2, 72 h, 72 h) [µM] | EC50 [4] [µM]
1 | CCc1sc2ncnc(N/N=C(/C)c3cc(O)ccc3O)c2c1C | > 364 | > 1000 | > 292 | 0.803 | 1.62 | – | – | – | – | – | –
2 | O=C(NNc1ncnc2sccc12)c1ccccn1 | 445 | > 1000 | 138 | 0.314 | 0.671 | – | – | – | – | – | –
3 | c1ccc2[nH]c(Nc3ncnc4sc5c(c34)CCCC5)nc2c1 | 4.2 | > 1000 | 231 | 55.4 | > 104 | – | – | – | – | – | –
4 | O=C(NNc1ncnc2sc3ccccc3c12)c1cnccn1 | 18.5 | > 1000 | 1.34 | 0.0723 | 0.192 | > 1000 | 949 | – | – | – | –
5 | C/C(=N\Nc1ncnc2sc3c(c12)CCCC3)c1ccccc1O | 59.2 | > 1000 | 154 | 2.6 | 20.1 | 780 | > 1000 | 760 | – | – | –
6 | c1ccc2c(Nc3ncnc4sc5c(c34)CCCC5)cccc2c1 | 8.7 | > 1000 | 281 | 32.4 | > 33.5 | – | – | – | – | – | –
7 | Oc1ccc(O)c(/C=N/Nc2ncnc3sc4c(c23)CCCC4)c1 | 31.5 | > 1000 | 36.8 | 1.17 | 2.92 | – | – | – | – | – | –
8 | C/C(=N/Nc1ncnc2sc(C)c(C)c12)c1cc(O)ccc1O | > 193 | > 1000 | > 305 | 1.58 | 4.65 | – | – | – | – | – | –
9 | O=S(=O)(NNc1ncnc2sc3c(c12)CCCC3)c1ccccn1 | 3.4 | > 1000 | 145 | 42.9 | 83.2 | > 1000 | 675 | – | – | – | –
10 | C/C(=N/Nc1ncnc2sccc12)c1cc(O)ccc1O | 81 | 229 | 226 | 2.79 | 4.55 | – | – | – | – | – | –
11 | C/C(=N\Nc1ncnc2sc3c(c12)CCCC3)c1cnccn1 | 160 | > 1000 | 57.1 | 0.355 | 2.85 | – | – | – | – | – | –
12 | O=C(NNc1ncnc2sc3c(c12)CCC3)c1ccccn1 | 8.9 | > 1000 | 6.61 | 0.745 | 1.94 | – | – | – | – | – | –
13 | O=C(NNc1ncnc2sc3c(c12)CCCC3)c1cc(O)ccc1O | 199 | > 1000 | 99.9 | 0.502 | 0.945 | – | – | – | – | – | –
14 | O=C(NNc1ncnc2sc3c(c12)CCC3)c1ccccc1O | 538 | 250 | 119 | 0.221 | 0.352 | 333 | > 1000 | > 1000 | – | – | –
15 | C/C(=N/Nc1ncnc2sc3c(c12)CCC3)c1nc2ccccc2[nH]1 | 8.3 | > 1000 | 6.83 | 0.802 | < 2.24 | – | – | – | – | – | –
16 | C/C(=N\Nc1ncnc2sc3c(c12)CCCC3)c1nc2ccccc2[nH]1 | 15.4 | > 1000 | 37.3 | 2.42 | 7.06 | – | – | – | – | – | –
17 | C/C(=N\Nc1ncnc2sc3c(c12)CCC3)c1ccccc1O | 82.9 | > 1000 | 141 | 1.72 | 4.07 | – | – | – | – | – | –
18 | O=C(NNc1ncnc2sc3c(c12)CCC3)c1nc2ccccc2[nH]1 | 11.6 | > 1000 | 7.46 | 0.594 | 1.11 | – | – | – | – | – | –
19 | C/C(=N/Nc1ncnc2sc(Cl)c(C)c12)c1cnccn1 | 53.9 | > 1000 | 3.13 | 0.058 | 0.289 | – | – | – | – | – | –
20 | O=C(NNc1ncnc2sc3c(c12)CCCC3)c1ccccn1 | 5.27 | > 1000 | 7.75 | 1.47 | 0.819 | – | – | – | – | – | –

Row | Compound | selectivity ratio [1] | IC50 [2] [µM] | CC50 at 72 h [3] [µM] | EC50 [4, 8] [µM] | EC90 [4, 8] [µM] | IC50 [5] [µM] | IC50 [6] [µM] | IC50 [7] [µM] | Ratio CC50/EC50 [1] | CC50 ([3]; huh-5-2, 72 h, 72 h) [µM] | EC50 [4] [µM]
21 | C/C(=N\Nc1ncnc2sc3ccccc3c12)c1cc(O)ccc1O | 44.2 | > 1000 | 21 | 0.475 | 0.897 | – | – | – | – | – | –
22 | Cc1c(Cl)sc2ncnc(NNC(=O)c3ccccc3O)c12 | > 56.1 | 306 | > 8.96 | 0.159 | – | – | – | – | – | – | –
23 | O=C(NNc1ncnc2sc3c(c12)CCCC3)c1nc2ccccc2[nH]1 | 18.5 | > 1000 | 3.14 | 0.17 | 0.679 | – | – | – | – | – | –
24 | O=C(NNc1ncnc2sc3c(c12)CCCC3)c1cc2ccccc2[nH]1 | 3.6 | 224 | 74.5 | 20.8 | – | – | – | – | – | – | –
25 | O=C(NNc1ncnc2sc3c(c12)CCC3)c1cc(O)ccc1O | 84.6 | > 1000 | 198 | 2.34 | 3.67 | – | – | – | – | – | –
26 | O=C(NNc1ncnc2sccc12)c1cnccn1 | 274 | > 1000 | 233 | 0.851 | 2.28 | – | – | – | – | – | –
27 | Cc1ccc2nc(-c3ccc4nc(-c5ccc(N)cc5)sc4c3)sc2c1S(=O)(=O)O | – | 10 | – | – | – | 40 | 46 | > 200 | – | – | –
28 | O=C(NNc1ncnc2sc3c(c12)CCCC3)c1ccc2ccccc2n1 | 2.4 | > 1000 | 40.4 | 16.5 | – | – | – | – | – | – | –
29 | O=C(NNc1ncnc2sc3c(c12)CCCC3)c1ccccc1O | 233 | > 1000 | 63.6 | 0.273 | 0.567 | – | – | – | – | – | –
30 | C/C(=N/Nc1ncnc2sc3c(c12)CCC3)c1ccccn1 | 11.9 | > 1000 | 14 | 1.18 | 1.44 | – | – | – | – | – | –
31 | C/C(=N\Nc1ncnc2sc3c(c12)CCCC3)c1ccc2ccccc2n1 | > 10.4 | > 1000 | 7.23 | < 0.697 | – | – | – | – | – | – | –
32 | O=C(NNc1ncnc2sc3c(c12)CCCC3)c1cnccn1 | 8.21 | > 1000 | 10.6 | 1.29 | 3.75 | – | – | – | – | – | –
33 | Cc1sc2ncnc(NNC(=O)c3cnccn3)c2c1C | 43.3 | > 1000 | 1.67 | 0.0386 | 0.319 | – | – | – | – | – | –
34 | C/C(=N\Nc1nc(C)nc2sc3c(c12)CCCC3)c1cnccn1 | > 42.7 | > 1000 | > 3 | 0.069 | 0.24 | – | – | – | – | – | –
35 | Cc1nc(NNC(=O)c2ccccc2O)c2c3c(sc2n1)CCCC3 | 19.8 | > 1000 | 25 | 1.26 | 3.07 | – | – | – | – | – | –
36 | C/C(=N\Nc1ncnc2sc3c(c12)CCCC3)c1cc2ccccc2[nH]1 | 0.42 | > 1000 | 26 | 61.2 | > 277 | – | – | – | – | – | –
37 | C/C(=N/Nc1ncnc2sccc12)c1ccccc1O | 17.2 | > 1000 | 80.5 | 4.69 | > 10.6 | – | – | – | – | – | –
38 | C/C(=N\Nc1ncnc2sc3ccccc3c12)c1ccccc1O | 134 | > 1000 | 11.5 | 0.0861 | 0.421 | > 1000 | 827 | – | – | – | –
39 | C/C(=N\Nc1ncnc2sc3c(c12)CCCC3)c1cc(O)ccc1O (stereo in doubt; form 1) | – | > 1000 | – | – | – | – | – | – | > 141 | > 141 | < 1
40 | O=C(O)C1=CC(=C(c2ccc(O)c(C(=O)O)c2)c2ccc(O)c(C(=O)O)c2)C=CC1=O [AURINTRICARBOXYLIC ACID] | – | 0.3 | – | – | – | 5.1 | 2 | 3.3 | – | – | –
